In paper PMC5397363 (Molecular microbiology, 2017):
Values joined by “and” are separate entries in the source; they are usually repeats but may differ in a detail not shown here. Identical values can stand only once. * marks the point of attachment. CH2Cl = ClC*

Experiments:
Prp [1] = target: T1, Prp (Staphylococcus aureus, UniProt Q2FXS9); assay: Fluorogenic peptide cleavage assay, Michaelis-Menten kinetics of wild-type Prp; format: biochemical; conditions: pH 7.0
Prp [2] = target: T1, Prp; assay: Reaction of Prp with Ellman's reagent under non-denaturing conditions
Prp [3] = target: T1, Prp; assay: Inhibition of Prp by chloromethylketone-containing substrate peptide; format: biochemical
In short: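 Recombinant S. aureus Prp was purified on Ni-NTA, with the His6-SUMO tag removed by Ulp1. It was tested in a fluorogenic peptide cleavage assay in 50 mM sodium phosphate pH 7.0 with 1.5 mM DTT, 2.35 mM EDTA and 2.53% DMSO (final). Fluorescence (ex 325/em 414 nm) was read every 8 s for 10 min at ambient temperature. Percent inhibition was taken from initial velocities relative to a no-inhibitor control.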

T1 sequence (Q2FXS9 whole entry): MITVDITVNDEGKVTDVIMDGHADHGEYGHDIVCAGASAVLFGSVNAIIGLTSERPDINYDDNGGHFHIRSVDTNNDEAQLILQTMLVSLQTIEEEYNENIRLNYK

Question: Which results are given for “2-aminobenzoic acid-KLNLQFFASKK-dinitrophenol [fluorogenic substrate]”?
Answer: turnover number (kcat) (Prp [1]; ET constrained to 42.765 nM active sites (2 per dimer)): 0.0458 ± 0.0014 s⁻¹ and 0.05 ± 0.00 s⁻¹; specificity constant (kcat/Km) (Prp [1]): 251100 ± 39300 M⁻¹ s⁻¹ and 250000 ± 40000 M⁻¹ s⁻¹

Question: Which “reaction with Prp (qualitative)” value (Prp [2]) does the source give for `O=C(O)c1cc(SSc2ccc([N+](=O)[O-])c(C(=O)O)c2)ccc1[N+](=O)[O-]` [Ellman’s reagent, 5,5′-dithiobis(2-nitrobenzoic acid)] here?
Answer: Its value is “readily reacts”.

Question: For Ac-KLNLQFF-CH2Cl, which “inhibition of Prp (qualitative)” value (Prp [3]) is on record?
Answer: The value was “inhibited”.
